Values after ≈ are worked out from the molar mass of the structure shown. Active and inactive are the calls of the source. The rule behind the calls is not given here.
Legend:
Escherichia coli = assay: Antibacterial activity against Escherichia coli ATCC 9637; format: functional, organism-based
Outline: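 Two-fold serial broth dilution in NYG broth (0.8% nutrient broth, 0.5% yeast extract, 0.1% glucose); compound dilutions in DMF, 30 µL added to 3 mL broth, inoculated with 30 µL overnight culture; 37 °C, 48 h; MIC = lowest concentration with no visible growth; top concentration 200 µg/mL (solubility-limited).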

Staphylococcus aureus = assay: Antibacterial activity against methicillin-resistant Staphylococcus aureus ATCC 33592 by broth dilution method; format: functional
Outline: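 Two-fold serial broth dilution in NYG broth (0.8% nutrient broth, 0.5% yeast extract, 0.1% glucose). Compound dilutions made in DMF and added 1:100 to broth. Inoculum was an overnight culture added at 1:100. Incubated at 37 °C for 48 h. MIC taken as the lowest concentration with no visible growth. Top concentration tested was 200 (solubility limit).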

Row | Compound | Activity (Escherichia coli) | MIC (Staphylococcus aureus) | Activity (Staphylococcus aureus)
1 | CC(C)CCCC(C)CCCc1cccc(O)c1C(=O)O (configuration not stated) | inactive | 0.39 µg/mL (≈ 1.33 µM) | 
2 | O=C(O)c1c(O)cccc1CC1CCCCCCCCCCC1 | inactive | 0.39 µg/mL (≈ 1.22 µM) | 
3 | CCCCCC(CC)Cc1cccc(O)c1C(=O)O (configuration not stated) | inactive | 6.25 µg/mL (≈ 23.6 µM) | 
4 | O=C(O)c1c(O)cccc1CCc1ccc(O)cc1O | inactive | > 200 µg/mL | 
5 | O=C(O)c1c(O)cccc1CCc1ccc(O)c(O)c1 | inactive | 100 µg/mL (≈ 365 µM) | 
6 | O=C(O)c1c(O)cccc1CCc1ccc(O)cc1 | inactive | 50 µg/mL (≈ 194 µM) | 
7 | O=C(O)c1c(O)cccc1CC1CCCCCCC1 | inactive | 12.5 µg/mL (≈ 47.6 µM) | 
8 | O=C(O)c1c(O)cccc1CCc1cc(O)c(O)cc1O | inactive | > 200 µg/mL | 
9 | C=CC/C=C\C/C=C\CCCCCCCc1cccc(O)c1C(=O)OC | inactive | > 800 µg/mL | 
10 | C=CC/C=C\C/C=C\CCCCCCCc1cccc(OC(C)=O)c1C(=O)O | inactive | > 800 µg/mL | 
11 | O=C(O)c1c(O)cccc1CCC1CCCCC1 | inactive | 12.5 µg/mL (≈ 50.3 µM) | 
12 | O=C(O)c1c(O)cccc1CCc1ccccc1 | inactive | 100 µg/mL (≈ 413 µM) | 
13 | O=C(O)c1c(O)cccc1CCCCc1ccccc1 | inactive | 25 µg/mL (≈ 92.5 µM) | 
14 | O=C(O)c1c(O)cccc1CC1CCCCC1 | inactive | 25 µg/mL (≈ 107 µM) | 
15 | O=C(O)c1c(O)cccc1CCc1cc(O)ccc1O | inactive | 100 µg/mL (≈ 365 µM) | 
16 | O=C(O)c1c(O)cccc1CC1CCCC1 | inactive | 100 µg/mL (≈ 454 µM) | 
17 | CCCCCCCCCOC(=O)c1ccccc1O |  |  | inactive
18 | CCCCCC/C=C/CCCCCCCc1cccc(O)c1C(=O)O | inactive | 6.25 µg/mL (≈ 18 µM) | 
19 | CCCCC(C)Cc1cccc(O)c1C(=O)O (configuration not stated) | inactive | 50 µg/mL (≈ 212 µM) | 
